One assay concerns WiDr. Kind of assay: In vitro inhibition of WiDr colon cancer cell line. In kind it is functional, cell-based. The conditions noted are these: Homo sapiens. An outline of the steps: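 Cells plated at 50 000 per well in 96-well trays. Drugs dissolved in DMSO as stock, then diluted in buffer and added to wells. IC50 was calculated from concentration–survival curves over a concentration range giving 0–100% survival.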

The test system of assay [1] is RPMI-8226. In words: In vitro inhibition of […] myeloma cancer cell line. Format: functional, cell-based. The conditions noted are these: Homo sapiens. An outline of the steps:
(§1)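 Cell growth inhibition: cells plated at 50 000/well; drugs dissolved in DMSO as stock and diluted in buffer before addition. IC50 taken from concentration-survival curves over a range of concentrations giving 0-100% survival.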

For assay [2], the system named is A2780. In words: In vitro inhibition of 2780/DOX ovarian cancer cell line. In kind it is functional, cell-based. The conditions noted are these: Homo sapiens. An outline of the steps: as §1
Assay [3] has as its system RPMI-8226. Kind of assay: Dose-Response relationship for DNA single-strand cleavage with the compound in human 8226 multiple myeloma cells at a concentration of 1.0 ug/mL x1 hr. Format: functional.
In assay [4] the test system is A2780. Kind of assay: In vitro inhibition of 2780/S ovarian cancer cell line. Format: functional, cell-based. Particulars: Homo sapiens; call rule not given here. In outline:
as §1

For assay [5], the system named is 2008/S. In words: In vitro inhibition of 2008/S ovarian cancer cell line. In kind it is functional, cell-based. Particulars: Homo sapiens. An outline of the steps: as §1
In assay [6] the test system is RPMI-8226. In words: Dose-Response relationship for DNA single-strand cleavage with the compound in human 8226 multiple myeloma cells at a concentration of 0.1 ug/mL x1 hr. Format: functional.
The test system of assay [7] is RPMI-8226. In words: Dose-Response relationship for DNA single-strand cleavage with the compound in human 8226 multiple myeloma cells at a concentration of 10 ug/mL x1 hr. In kind it is functional.
Assay [8] deals with 2008/R. In words: In vitro inhibition of 2008/R ovarian cancer cell line. Format: functional, cell-based. Particulars: Homo sapiens. An outline of the steps: as §1
Another assay relates to Ovarian carcinoma cell. Kind of assay: Inhibitory activity against ovarian cancer cell line; NA= Not achievable. Format: functional, cell-based, Homo sapiens. An outline of the steps: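 Fresh human tumor chemosensitivity assay: ovarian cancers removed surgically from patients, minced, and plated on soft agar as a single-cell suspension.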
The next assay deals with SW480. Kind of assay: In vitro inhibition of SW480 colon cancer cell line. Format: functional, cell-based. The conditions noted are these: Homo sapiens. An outline of the steps:
as §1

Assay [9] deals with 2008/R. In words: In vitro inhibition of 2008/R ovarian cancer cell line; NA= Not achievable. Format: functional, cell-based, Homo sapiens. An outline of the steps:
as §1

The test system of assay [10] is 2008/S. Kind of assay: In vitro inhibition of 2008/S ovarian cancer cell line; NA= Not achievable. Format: functional, cell-based, Homo sapiens. An outline of the steps: as §1

As for `CC(=O)OC1CCn2c1nc1c2C(=O)C(C)=C(N(C)C)C1=O` (configuration not stated), the IC50 (in general, the concentration that inhibits the measured activity by half) with WiDr worked out at 10000 nM.
On the same count and under the same terms, the same measure for `CC(=O)NC1=C(C)C(=O)c2c(nc3n2CCC3OC(C)=O)C1=O` (configuration not stated): 6000 nM.
The same measure, in the same setting: the same measure for `CC1=C(N(C)C)C(=O)c2nc3n(c2C1=O)CCC3OC(N)=O` (configuration not stated): 13000 nM; for `CC1=C(N2CC2)C(=O)c2nc3n(c2C1=O)CCC3`: 15 nM.
The compound `CC(=O)NC1=C(C)C(=O)c2c(nc3n2CCC3OC(N)=O)C1=O` (configuration not stated) returned an IC50 with WiDr of 16000 nM.
On the same count and under the same terms, the same measure for `CC1=C(N(C)C)C(=O)c2nc3n(c2C1=O)CCC3`: 13000 nM; for `CC(=O)OC1CCn2c1nc1c2C(=O)C(C)=C(NC(=O)CCl)C1=N` (configuration not stated): 280 nM.
Still for that read-out and setting: the same measure for `CC1=CC(=O)c2nc3n(c2C1=O)CCC3OC(N)=O` (configuration not stated): 10000 nM; for `CC(=O)NC1=C(C)C(=O)c2c(nc3n2CCC3OC(C)=O)C1=N` (configuration not stated): 150 nM.
On to `CC(=O)OC1CCn2c1nc1c2C(=O)C(C)=CC1=O` (configuration not stated), for which the IC50 in the assay on WiDr is 300 nM.
Regarding `CC(=O)OC1CCn2c1nc1c2C(=O)C(C)=C(N2CC2)C1=O` (configuration not stated), the IC50 came to 100 nM with RPMI-8226 [1]; 16 nM in the assay with A2780 [2]; 0.6 nM in the assay with A2780 [4]; 7 nM in the assay with 2008/S [5]; 10 nM with WiDr; 7 nM in the assay on 2008/R [8]. Besides, the half-maximal inhibitory concentration (IC50) entry with Ovarian carcinoma cell is “Not Active”; in the assay with SW480, 9 nM. In addition, the Cleavage is on record as 321 in the assay on RPMI-8226 [3], 59 in the assay on RPMI-8226 [6] and 469 in the assay on RPMI-8226 [7].
With `CC(=O)NC1=C(C)C(=O)c2c(nc3n2CCC3)C1=N`, inhibition in the assay on WiDr was half-maximal at 10000 nM (IC50).
On to `CC1=C(N2CC2)C(=O)c2nc3n(c2C1=O)CCC3OC(N)=O` (configuration not stated), for which the IC50 entry with 2008/R [9] was “Not Active”; in the assay with RPMI-8226 [1], 140 nM; in the assay with A2780 [2], 200 nM; with 2008/S [10] it was “Not Active”; in the assay with A2780 [4], 100 nM; in the assay on WiDr, 100 nM. The same compound yielded a concentration for half-maximal inhibition (IC50) in the assay with SW480 of 19 nM.
In the assay with WiDr, `CC(=O)NC1=C(C)C(=O)c2c(nc3n2CCC3)C1=O` returned an IC50 of 500 nM.
On to `CO[C@@]12[C@H](COC(N)=O)C3=C(C(=O)C(C)=C(N)C3=O)N1C[C@@H]1N[C@@H]12` [MITOMYCIN], for which the IC50 entry with 2008/R [9] is “Not Active”; in the assay with RPMI-8226 [1], 200 nM; in the assay with A2780 [2] it was 200 nM; in the assay with 2008/S [10] it was “Not Active”; with A2780 [4], 100 nM; in the assay on WiDr, 10 nM. The IC50 with SW480 was 7 nM.

The values are drawn from ChEMBL document CHEMBL1125763, “Structure-activity studies of antitumor agents based on pyrrolo[1,2-a]benzimidazoles: new reductive alkylating DNA cleaving agents” (J Med Chem, 1991).
